Test results: BindingDB's records for doi:10.1021/jm960245f (University of Maryland, 1996)

Legend:
[1] = biological target: T1, Steroid 17-alpha-hydroxylase/17,20 lyase (Homo sapiens, UniProt P05093); test: Inhibition of human testicular 17-alpha-hydroxylase
T1 sequence (P05093 whole entry): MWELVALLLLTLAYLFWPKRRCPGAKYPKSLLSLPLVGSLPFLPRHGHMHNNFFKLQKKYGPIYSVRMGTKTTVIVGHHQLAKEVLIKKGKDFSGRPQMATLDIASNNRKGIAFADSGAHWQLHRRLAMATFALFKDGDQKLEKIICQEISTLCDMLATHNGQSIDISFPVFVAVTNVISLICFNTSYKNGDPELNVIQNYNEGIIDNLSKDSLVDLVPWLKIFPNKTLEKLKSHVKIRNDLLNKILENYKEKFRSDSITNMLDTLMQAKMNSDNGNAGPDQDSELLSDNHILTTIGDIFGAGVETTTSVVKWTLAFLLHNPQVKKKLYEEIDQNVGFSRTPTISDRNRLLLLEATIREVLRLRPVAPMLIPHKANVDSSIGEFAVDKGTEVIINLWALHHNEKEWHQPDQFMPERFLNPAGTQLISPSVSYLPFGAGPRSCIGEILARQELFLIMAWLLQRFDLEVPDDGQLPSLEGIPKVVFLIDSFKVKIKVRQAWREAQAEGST
Outline: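 Human testicular microsomes (ca. 90 μg protein; from orchidectomy patients, stored at –70 °C, diluted in 0.1 M phosphate buffer) incubated with [7-3H]pregnenolone (400 nM) plus NADPH-generating system in phosphate buffer pH 7.4 under oxygen, 5 min, 34 °C, at four to five inhibitor concentrations. Reverse-phase HPLC with radioactivity counting; activity = conversion to 17α-hydroxypregnenolone plus DHEA. IC50 by nonlinear regression; duplicates, repeated at least once.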

[2] = biological target: T1, Steroid 17-alpha-hydroxylase/17,20 lyase; test: Inhibition of human testicular steroid 17-alpha-hydroxylase
Outline: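 Human testicular microsomes (orchidectomy tissue from untreated prostatic cancer patients, ca. 90 μg protein) incubated with [7-³H]pregnenolone (400 nM) plus NADPH-generating system in pH 7.4 phosphate buffer under oxygen, 5 min, 34 °C, with four to five inhibitor concentrations. Reverse-phase HPLC with radioactivity counting; activity = conversion to 17α-hydroxypregnenolone plus DHEA. Duplicates, repeated at least once; IC50 by nonlinear regression.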

IC50 [1]	IC50 [2]	Structure (SMILES)
5.98 µM	–	C[C@@H](CN=O)[C@H]1CC[C@H]2[C@@H]3CCC4=CC(=O)CC[C@]4(C)[C@H]3CC[C@]12C
–	0.53 µM	CC(N=O)C1CCC2C3CC=C4C[C@@H](O)CC[C@]4(C)C3CC[C@]12C (stereo partly drawn) [1-((3S,10R,13S)-3-Hydroxy-10,13-dimethyl-2,3,4,7,8,9,10,11,12,13,14,15,16,17-tetradecahydro-1H-cyclopenta[a]phenanthren-17-yl)-ethanone oxime]
9.98 µM	–	CC(N=N)[C@H]1CC[C@H]2[C@@H]3CC=C4C[C@@H](O)CC[C@]4(C)[C@H]3CC[C@]12C (stereo partly drawn)
